Variants at the floor of the assay were thinned out. A value given as a limit tells only on which side of the number the result lay.

First the molecules themselves.
B1: tRNA (parent)
chain: GUUCCGUUGGCGUAAUGGUAACGCGUCUCCCUCCUAAGGAGAAGACUGCGGGUUCGAGUCCCGUACGGAACG

The data set covers variants of B1. Nature of the data set: yeast fitness relative to wild type (ratio to wild type); higher = fitter; tRNA-Arg(CCU), competitive growth, 37 C, YPD. The essentials:
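Gene amplicons from the start population and from each of six end populations were read by 100-nucleotide paired-end sequencing. Those end populations came from pooled Saccharomyces cerevisiae strains carrying tRNA-Arg(CCU) gene variants at the native locus, competed in YPD at 37°C for 24 hours. Fitness relative to wild type was worked out from changes in genotype frequencies. Genotypes needed ≥ 100 starting reads, and estimates < 0.5 were set to 0.5.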
In the case of GUUCCAUUGGCGUAAUGGUAACGCGUCUCCCUUCUAAGGAGAAGACUGCGGGUUCCAGUUCCGUACGGAACG [G6A C33U G56C C60U], the yeast fitness was no more than 0.5.

As for GUUCCGUUGGCGUAAUGGUUACGGGUCUCCCUCCUAAGGAGAAGACUGCGGGUUCGAGUCCCAUUCGGAACG [A20U C24G G63A A65U], the yeast fitness is no more than 0.5.

GUUCCGUUGACGUAAUGGUAGCGCGUCUCUCUCCUAAGGAGAAGACUGCCGGUUCGAGUCCCGUACGGAACG [G10A A21G C30U G50C]: the yeast fitness worked out at 0.752.

As for GUUCCAUUGGCGUAAUGGUAACGCGUCUCCCUACUAAGGAGAAGACUGCGGGUUCGAAUCCCCUACGGAACG [G6A C33A G58A G63C], the yeast fitness is no more than 0.5.

Take GUUUCGUUGGCGUAAUGGUAACGGGACGCCCUCCUAAGGAGAAGACUGCGGGUUCGAGUCCCGUACGCAACG [C4U C24G U26A U28G G68C]: the yeast fitness is no more than 0.5.

In the case of GUUCCGUUGGUGUAAUGGUAACGCGUCUCCCUCCUAAGGCGAAGACUGCGGGAUCGAGUCCCGUACGGCUCG [C11U A40C U53A A69C A70U], the yeast fitness was no more than 0.5.

Consider GUUCCAUUGGCAUAAUGGUAACGCGUCUCCCUCCUAAGGAGAAGACUGCGGGUUCGAGUCCCGUACGGAUCG [G6A G12A A70U], for which the yeast fitness stood at 0.656.

As to GUUCCGCUGGCGUAAUGGUAACGCGUCUCACUCCUAAGGAGAAGACUGCGGGUUCGAGUACCGUACGGAACG [U7C C30A C60A], the yeast fitness is no more than 0.5.

As for GUUCCGUUAGCGGAAUGGUAACGCGUCUCCCUCCUGAGGAGAAGACUGCGGGUUCGAGUCCCGUACGGAACG [G9A U13G A36G], the yeast fitness came out at 0.574.

With GUUUGGUUGGCGUAAUGGUAACGCGUCUCCCUCCUAAGGAGAAGACUGCGGGUUCGAGUACCGUACGGAACG [C4U C5G C60A], the yeast fitness is no more than 0.5.

Turning to GUUCCGUUGGCGUAAUGGUAACGCGUGUCCCUCCUAAGGAGAAGACUGCGGGUUCGGGGCCCGUACGGAACG [C27G A57G U59G], the yeast fitness is no more than 0.5.

Take GUUACCUUGGCGUAAUGGUAACGCGUCUCCCUCCUAAGGAGAAGACUGCGGGUUUGAGUCCCGUACGCAACG [C4A G6C C55U G68C]: the yeast fitness was no more than 0.5.

Turning to GUUCCGCUGGCGUAAUGGUUACGCGUCUCCCUCCUGAGGUGAAGACUGCGGGUUCGAGUCCCGUACGGAACG [U7C A20U A36G A40U], the yeast fitness is no more than 0.5.

In the case of GUUCCGUUGACGUAAUGGUAACGCGUCUCUCUCCUAAGGAGAAGACUGCGGGUUCGAGUCCCAUACGGAACG [G10A C30U G63A], the yeast fitness worked out at 0.538.

Consider GUUCCGUUGGCGUAAUGGUAACGCGUCUCCCUCCUAAGGAGAAGAAUCCGGGUUCGAGUCCCGUACGGAACG [C46A G48C], for which the yeast fitness is 0.924.

GUUCCGUUGGCGUAAUGGUAACGUGUCUCCCUCCUAGGGAGAGGACUGAGGGUUCGAGUCCCGUACGGAACG [C24U A37G A43G C49A]: the yeast fitness was no more than 0.5.

Turning to GUUCCGUUGGCGUAAUGGUAACGCGUCUCCCUCCUAAGGAAAACACUGCGGGUUCGAGUCGCGUACGGAACG [G41A G44C C61G], the yeast fitness was no more than 0.5.

Turning to GUUCCGUUGGCGUAAUGGUAACGCGUUACCCACUUCAGGAGAAGACUGCGGGUUAGAGUCCCGUACGGAACG [C27U U28A U32A C34U A36C C55A], the yeast fitness stood at 0.543.

In the case of GUUCAGUUGGCGUAAUGGUAACGCGUCUCCCUCCUAAGGAAAAGACUGCGGGUUCCAGUCCCGUCCGGAACG [C5A G41A G56C A65C], the yeast fitness is no more than 0.5.

Regarding GUUCCGUUGGCGUAAUGGUAACGCGUCUCCCCCCUAAGGAGACGACUGCGGGUUCGAGUCCCGUACGGAACG [U32C A43C], the yeast fitness was determined as 0.83.

As to GUUCCGUUGGCGUCAUGCUAACGCGUCUUCCUCCUAAGGAGAAGACUGCGGGUUCGAGUCCCGUCCGGAACG [A14C G18C C29U A65C], the yeast fitness is no more than 0.5.

For the variant GUCCCGUUGGCGUAAUGGUAACGCGUCUCCCGCCUAAGGCAAAGACUGCGGGUUCGAGUCCCGUACGGAACG [U3C U32G A40C G41A], the yeast fitness is no more than 0.5.

For GUUCCGUUGGCGUAAUGGUGACGCGUCUCCCUCCUAAGGAGAAGACUGCGGGUUCGAGUCACGUACGGAACG [A20G C61A], the yeast fitness worked out at 0.706.

Consider GUUCCGUUGGCGUAAUGGUAACGCGUCUCCCUCCUCAGGAGAAGACUGAGGGUCCGAGUCCCGCACGGAACG [A36C C49A U54C U64C], for which the yeast fitness is no more than 0.5.

For the variant GUUCCGUUGGCGUAAAGGUAACCCGACUUCCUCCUAAGGAGUAGACUACGGGUUCGAGUCCCGUACAGAACG [U16A G23C U26A C29U A42U G48A G67A], the yeast fitness was no more than 0.5.

GUUCCGUUGGCGUAGUGGUAACGCGUCUCCCUCCUAAGGAGAAGACUGCGGGUGUGAGUCCCGUGCGGAACG [A15G U54G C55U A65G]: the yeast fitness was no more than 0.5.

As to GUUCCGUUGGCGUAAUGGUAACGUGUCUCCCUCCUAAGGAGUAGACUGCGCGUUCGAGUCCCGUACGGAACG [C24U A42U G51C], the yeast fitness is no more than 0.5.

On to GUUCCAUUGGUGUAAUGGUAACGCGUCUCCCUCCUAAGGAGAAGACUGGGGGUUCGAGUCCUGUACGGAACG [G6A C11U C49G C62U], for which the yeast fitness is no more than 0.5.

With GUUCCGUUGGCGUAAUGGUAACGGGUCUCCCUCCUAAGGGGAAGACUGCGGGUUCGAGUCCCGUACGGAACG [C24G A40G], the yeast fitness was 0.647.

For GUUCCGUUGGCGUAAUGGUAAGGCGUCUCCCUCCUAAGGAGAAGACUGCGGGUUCGAGUCCCGCACGGAACG [C22G U64C], the yeast fitness worked out at 0.856.

With GUUCCGUUGGCGUAAUGGUAACGCGUCUCCCUCCUAAGGAGAAGACUGCGGAUUCGAGUCCCGUAAGGUACG [G52A C66A A69U], the yeast fitness is 0.551.

For the variant GUUCCGUUGGCGUAAUGGUUACGCGUCUCCCUCCUAAGGAGAAGACUGCGGGUUCGAGUCCCGUACAGAGCG [A20U G67A A70G], the yeast fitness worked out at 0.882.

For the variant GUUCCGUUGACGUAAUGGUAACGCGUCUCCCUCCAAAGGAGAAGACUGCGGGUUCGAGUCCCCUACGGAACG [G10A U35A G63C], the yeast fitness is no more than 0.5.

For GUUCCCUUGGCGUCAUGGUAACGCGUCUUCCUCGUAAGGAGAAGAUUGCGGGUUCGAGUCCCGUAAGCAACG [G6C A14C C29U C34G C46U C66A G68C], the yeast fitness was no more than 0.5.

On to GUUCCGUUGGCGUAAUGGUAACGCGACUCCCUCCUAAGGGGAAGACUGCGGGUUCGACUCCCGUACUGAACG [U26A A40G G58C G67U], for which the yeast fitness was found to be 0.556.

As for GUUUCGUUGGUGUAAUGGUAACGCCUCUCCCUCCUAAGGAGAAGACUGCGGGUUCGAGUCCCGUACGGAACG [C4U C11U G25C], the yeast fitness was found to be 0.747.

As for GUUCCGUUGGCGUAAUGGUAACGCGUCUCCCUCUUAAGGGGAAGACUGCGGGUCCGGGUCCCGUACGGAACG [C34U A40G U54C A57G], the yeast fitness was no more than 0.5.

With GUUCCGUUGGCGUAAUGGUCACGCGUCUCCCUCCUAAGGAGAAGACUGCGGGUUCGAGUCCCGUACGGAACG [A20C], the yeast fitness worked out at 1.01.

The values above are taken from the RNAGym collection of RNA variant scans (doi:10.1126/science.aae0568).
